This passage reports IC50, inhibition and Rate results from ChEMBL document CHEMBL1124728, “Small peptide inhibitors of smooth muscle myosin light chain kinase” (J Med Chem, 1990).

For assay [1], the target named is T1, Myosin light chain kinase, smooth muscle (Gallus gallus, UniProt P11799). Nature of the assay: Inhibition of calmodulin-independent form of myosin light chain kinase isolated from chicken gizzard. The gist of the method: (§1)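 Chicken gizzard MLCK made calmodulin-independent by limited trypsin digestion. It was started with ATP and stopped with HCl. Phosphate in substrate was counted on phosphocellulose filters. IC50 was read graphically from duplicates at four concentrations and reported as the mean, or as % inhibition at one concentration.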

Assay [2] has as its target T1, Myosin light chain kinase, smooth muscle. Nature of the assay: Inhibition of native form of chicken MLCK (myosin light chain kinase). The gist of the method: (§2)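 Native calmodulin-dependent gizzard MLCK, over 95% homogeneous, with 200 nM calmodulin, 1 mM EGTA and about 200 μM excess free Ca2+. Started with ATP and stopped with HCl; phosphocellulose filter counting. Graphical IC50 from duplicates at four concentrations, or % inhibition at a single concentration.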

For assay [3], the target named is Myosin light chain kinase, smooth muscle (Gallus gallus) (UniProt P11799). Nature of the assay: Inhibition of native form of myosin light chain kinase at from chicken gizzard 100 uM. In short, it runs like this:
as §2

The target is the same in assay [4]. Nature of the assay: Inhibition of calmodulin-independent form of Myosin light chain kinase from chicken gizzard at 100 uM. The settings on record: 300 uM, in the assay text read “at 300 uM” for “at 100 uM”. The gist of the method: as §1
For assay [5] the target is unchanged. Nature of the assay: Rate of phosphate incorporation by myosin light chain kinase at 50 uM.
Assay [6] shares this target. Nature of the assay: Inhibition of calmodulin-independent form of Myosin light chain kinase from chicken gizzard at 300 uM. The gist of the method: as §1
For assay [7] the target is unchanged. Nature of the assay: Inhibition of native form of myosin light chain kinase from chicken gizzard at 1000 uM. The gist of the method: as §2
The target of assay [8] is T1, Myosin light chain kinase, smooth muscle. Nature of the assay: Inhibition of calmodulin-independent form of MLCK(myosin light chain kinase) from chicken gizzard. In short, it runs like this: as §1
The target is the same in assay [9]. Nature of the assay: Inhibition of native form of MLCK myosin light chain kinase from chicken gizzard. In short, it runs like this:
as §2

Assay [10] has as its target Myosin light chain kinase, smooth muscle (Gallus gallus) (UniProt P11799). The settings on record: 1000 uM.
Assay [11] has the same target. Nature of the assay: Inhibition of native form of myosin light chain kinase from chicken gizzard 1000 uM. The gist of the method: as §2
Assay [12] has as its target T1, Myosin light chain kinase, smooth muscle. Nature of the assay: Inhibition of native form of myosin light chain kinase from chicken gizzard. The gist of the method:
as §2

Starred links: 1 amine or outer side, 2 acyl side, 3 side chain; linkers in the order of their positions; H or OH if unused. Non-standard residues stand in square brackets, D forms with d. Residues, ends and D or L forms follow the SMILES beside them. *: point of attachment. Bip = N[C@@H](Cc1ccc(-c2ccccc2)cc1)C(=O)O; isoSer(2S) = O=C([C@@H](O)CN[*:1])[*:2]; 1Nal = N[C@@H](Cc1cccc2ccccc12)C(=O)O; NHCH2(2-pyridyl) = c1ccc(CN*)nc1; OCH2CH2Ph = c1ccc(CCO*)cc1; NHBn = c1ccc(CN*)cc1; OBn = c1ccc(CO*)cc1

Sequence of Myosin light chain kinase, smooth muscle (Gallus gallus) (P11799 whole entry): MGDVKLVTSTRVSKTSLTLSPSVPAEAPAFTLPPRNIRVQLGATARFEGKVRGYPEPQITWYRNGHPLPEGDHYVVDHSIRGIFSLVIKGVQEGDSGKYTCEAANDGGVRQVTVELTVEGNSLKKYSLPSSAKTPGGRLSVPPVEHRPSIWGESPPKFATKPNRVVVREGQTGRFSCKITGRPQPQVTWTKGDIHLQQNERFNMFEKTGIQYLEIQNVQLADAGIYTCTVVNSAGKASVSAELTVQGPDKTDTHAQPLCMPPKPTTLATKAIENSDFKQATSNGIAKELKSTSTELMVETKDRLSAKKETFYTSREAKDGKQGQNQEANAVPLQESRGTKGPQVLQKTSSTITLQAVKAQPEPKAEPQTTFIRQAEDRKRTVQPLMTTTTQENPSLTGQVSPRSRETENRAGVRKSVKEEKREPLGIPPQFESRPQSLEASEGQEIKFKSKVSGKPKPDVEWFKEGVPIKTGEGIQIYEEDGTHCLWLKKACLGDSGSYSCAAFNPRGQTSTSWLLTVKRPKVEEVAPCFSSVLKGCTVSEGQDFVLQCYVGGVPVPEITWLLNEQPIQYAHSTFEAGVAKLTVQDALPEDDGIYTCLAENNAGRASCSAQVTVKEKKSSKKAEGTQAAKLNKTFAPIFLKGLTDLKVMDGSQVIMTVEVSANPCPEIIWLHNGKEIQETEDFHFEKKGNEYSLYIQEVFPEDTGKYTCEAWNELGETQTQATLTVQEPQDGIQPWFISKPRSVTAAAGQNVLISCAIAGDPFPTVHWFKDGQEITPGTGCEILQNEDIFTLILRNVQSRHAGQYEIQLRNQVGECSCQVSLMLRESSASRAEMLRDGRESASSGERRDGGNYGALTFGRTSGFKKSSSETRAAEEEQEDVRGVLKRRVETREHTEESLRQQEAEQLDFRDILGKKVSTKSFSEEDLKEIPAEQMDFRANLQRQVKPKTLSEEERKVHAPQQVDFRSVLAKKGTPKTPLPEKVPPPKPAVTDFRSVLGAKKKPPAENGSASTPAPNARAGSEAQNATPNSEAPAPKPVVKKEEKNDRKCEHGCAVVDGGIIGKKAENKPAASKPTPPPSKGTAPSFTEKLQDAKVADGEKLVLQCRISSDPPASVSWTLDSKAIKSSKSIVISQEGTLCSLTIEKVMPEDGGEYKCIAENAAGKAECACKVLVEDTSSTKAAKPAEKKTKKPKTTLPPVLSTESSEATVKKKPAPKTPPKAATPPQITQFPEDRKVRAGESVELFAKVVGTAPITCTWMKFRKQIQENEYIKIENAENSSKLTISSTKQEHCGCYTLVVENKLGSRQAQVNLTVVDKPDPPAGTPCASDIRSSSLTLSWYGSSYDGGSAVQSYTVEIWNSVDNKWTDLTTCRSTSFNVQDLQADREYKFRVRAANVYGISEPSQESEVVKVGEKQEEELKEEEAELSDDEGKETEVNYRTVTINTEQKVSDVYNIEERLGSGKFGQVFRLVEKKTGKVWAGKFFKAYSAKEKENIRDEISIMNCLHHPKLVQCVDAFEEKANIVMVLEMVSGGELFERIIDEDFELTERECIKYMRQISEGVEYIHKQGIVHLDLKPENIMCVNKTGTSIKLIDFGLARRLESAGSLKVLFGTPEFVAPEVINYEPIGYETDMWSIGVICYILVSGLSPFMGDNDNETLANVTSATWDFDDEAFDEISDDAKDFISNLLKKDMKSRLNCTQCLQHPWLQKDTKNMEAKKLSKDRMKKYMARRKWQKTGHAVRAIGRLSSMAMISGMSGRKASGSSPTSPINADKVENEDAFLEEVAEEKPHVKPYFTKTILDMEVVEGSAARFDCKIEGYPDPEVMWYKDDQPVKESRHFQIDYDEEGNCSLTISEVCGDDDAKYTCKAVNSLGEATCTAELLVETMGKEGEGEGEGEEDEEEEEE
T1 sequence (P11799 whole entry): as above

One may read the IC50 as the concentration at which inhibition is half-maximal. As for `CC(C)[C@H](NC(=O)[C@H](CC(N)=O)NC(=O)[C@@H](N)CO)C(=O)N[C@@H](Cc1ccc(-c2ccccc2)cc1)C(=O)N[C@@H](C)C(=O)OCc1ccccc1` (H-SNV[Bip]A-OBn), the figures for the half-inhibitory concentration (IC50) in assay [1] and in assay [2] were 5 µM and 1 µM, respectively.
Broadly, the inhibition is the relative decrease from the control value, in per cent. A low value points to little suppression. On to `CC(C)[C@H](NC(=O)[C@H](CCC(N)=O)NC(=O)[C@@H](N)CO)C(=O)N[C@@H](Cc1ccccc1)C(=O)N[C@@H](C)C(=O)OCc1ccccc1` (H-SQVFA-OBn), for which the inhibition in assay [3] was found to be 32%.
For the molecule `CC(C)[C@H](NC(=O)[C@@H](/C=C/[C@@H](N)CO)CC(N)=O)C(=O)N[C@@H](Cc1ccccc1)C(=O)N[C@@H](C)C(=O)NCc1ccccc1`, the inhibition in assay [4] stood at 0%.
`CC(C)[C@H](NC(=O)[C@H](CC(N)=O)NC[C@@H](N)CO)C(=O)N[C@@H](Cc1ccccc1)C(=O)N[C@@H](C)C(=O)NCc1ccccc1`: the inhibition in assay [4] was 0%.
With `CC(C)[C@H](NC(=O)[C@H](CC(N)=O)NC(=O)[C@@H](O)CN)C(=O)N[C@@H](Cc1ccccc1)C(=O)N[C@@H](C)C(=O)OCc1ccccc1` ({isoSer(2S)}-NVFA-OBn), the inhibition in assay [3] is 14%.
`C[C@H](NC(=O)[C@H](Cc1ccccc1)NC(=O)CNC(=O)[C@H](CC(N)=O)NC(=O)[C@@H](N)CO)C(=O)OCc1ccccc1` (H-SNGFA-OBn) had an inhibition in assay [4] of 17%.
As to `CC(C)[C@H](NC(=O)[C@H](CO)NC(=O)[C@@H](N)CO)C(=O)N[C@@H](Cc1ccccc1)C(=O)N[C@@H](C)C(=O)OCc1ccccc1` (H-SSVFA-OBn), the inhibition in [3] stood at 15%.
Still for that read-out and setting: for `CC(C)[C@H](NC(=O)[C@@H](CC(N)=O)NC(=O)[C@H](N)CO)C(=O)N[C@@H](Cc1ccccc1)C(=O)N[C@@H](C)C(=O)OCc1ccccc1` the value was 14%.
In [5], `CC(C)[C@H](NC(=O)[C@H](CC(N)=O)NC(=O)[C@H](CO)NC(=O)[C@@H](NC(=O)[C@H](C)NC(=O)[C@H](CCCN=C(N)N)NC(=O)[C@H](CCC(N)=O)NC(=O)[C@@H]1CCCN1C(=O)[C@H](CCCN=C(N)N)NC(=O)[C@H](CCCCN)NC(=O)[C@@H](N)CCCCN)[C@@H](C)O)C(=O)N[C@@H](Cc1ccccc1)C(=O)N[C@@H](CO)C(N)=O` (H-KKRPQRATSNVFS-NH2) returned a Rate of 45 pmol/min.
In turn, `CC(C)[C@H](NC(=O)[C@H](Cc1c[nH]cn1)NC(=O)[C@@H](N)CO)C(=O)N[C@@H](Cc1ccccc1)C(=O)N[C@@H](C)C(=O)OCc1ccccc1` (H-SHVFA-OBn) showed an inhibition in [3] of 0%.
The molecule `COC(=O)[C@H](C)NC(=O)[C@H](Cc1ccccc1)NC(=O)[C@@H](NC(=O)[C@H](CC(N)=O)NC(=O)[C@@H](N)CO)C(C)C` (H-SNVFA-OMe) gave an inhibition in assay [6] of 0%.
As to `CC(C)[C@H](NC[C@H](CC(N)=O)NC(=O)[C@@H](N)CO)C(=O)N[C@@H](Cc1ccccc1)C(=O)N[C@@H](C)C(=O)OCc1ccccc1`, the inhibition in assay [4] turned out to be 33%.
In assay [7], `C[C@H](NC(=O)[C@@H](N)Cc1ccccc1)C(=O)OCc1ccccc1` showed an inhibition of 0%.
As for `CC(C)[C@H](NC(=O)[C@H](CC(N)=O)NC(=O)[C@@H](N)CO)C(=O)N[C@@H](Cc1ccccc1)C(=O)N[C@@H](C)C(=O)O` (H-SNVFA-OH), the inhibition in assay [4] stood at 0%.
For the molecule `CC(C)[C@H](NC(=O)[C@H](CC(N)=O)NC(=O)[C@@H](N)CO)C(=O)N[C@@H](Cc1ccccc1)C(=O)N[C@@H](C)C(=O)OCc1ccccc1`, the concentration for half-maximal inhibition (IC50) is 21 µM in assay [8] and 28 µM in assay [9]. In assay [10], this molecule gave a Rate of 0.017 pM/min.
As to `CC(C)[C@H](NC(=O)[C@H](CC(N)=O)NC(=O)[C@@H](N)CO)C(=O)N[C@@H](Cc1ccccc1)C(=O)N[C@@H](C)C(=O)NCc1ccccn1` (H-SNVFA-{NHCH2(2-pyridyl)}), the inhibition in assay [4] came out at 5%; in [7] it was 0%.
`CC(C)[C@H](NC(=O)[C@H](CC(N)=O)NC(=O)[C@@H](N)CO)C(=O)OCc1ccccc1` (H-Ser-Asn-Val-OBn) displayed an inhibition in assay [11] of 0%.
With `CC(C)[C@H](NC(=O)[C@H](CC(N)=O)NC(=O)[C@@H](N)CO)C(=O)N[C@@H](Cc1ccccc1)C(=O)N[C@@H](C)C(=O)NCc1ccccc1` (H-SNVFA-NHBn), the IC50 in assay [1] came out at 16 µM; in assay [2], 15 µM.
For `CC(C)[C@@H](NC(=O)[C@H](CC(N)=O)NC(=O)[C@@H](N)CO)C(=O)N[C@@H](Cc1ccccc1)C(=O)N[C@@H](C)C(=O)OCc1ccccc1`, the inhibition in assay [3] was 0%.
`CC(C)[C@H](NC(=O)[C@H](CC(N)=O)NC(=O)[C@@H](N)CO)C(=O)N[C@@H](Cc1ccccc1)C(=O)N[C@@H](C)C(N)=O` (H-SNVFA-NH2) displayed an inhibition in assay [6] of 0%.
On to `CC(C)[C@H](NC(=O)[C@H](CC(=O)O)NC(=O)[C@@H](N)CO)C(=O)N[C@@H](Cc1ccccc1)C(=O)N[C@@H](C)C(=O)OCc1ccccc1` (H-SDVFA-OBn), for which the inhibition in assay [3] is 0%.
Molecule `CC(C)[C@H](NC(=O)[C@H](C)NC(=O)[C@@H](N)CO)C(=O)N[C@@H](Cc1ccccc1)C(=O)N[C@@H](C)C(=O)OCc1ccccc1` (H-SAVFA-OBn) displayed a half-maximal inhibitory concentration (IC50) in assay [1] of 18 µM.
As for `CC(C)[C@H](NC(=O)[C@H](CC(N)=O)NC(=O)[C@@H](N)CO)C(=O)N[C@@H](Cc1ccccc1)C(=O)N[C@@H](C)C(=O)OCCc1ccccc1` (H-SNVFA-OCH2CH2Ph), the IC50 in [1] was 50 µM; in [2], 15 µM.
In the case of `CC(C)[C@H](NC(=O)[C@H](CC(N)=O)NC(=O)[C@@H](N)CO)C(=O)N[C@@H](Cc1ccccc1)C(=O)N[C@H](C)C(=O)OCc1ccccc1`, in assay [1], the IC50 was determined as 64 µM.
For the molecule `CC(C)[C@H](NC(=O)[C@H](CC(N)=O)NC(=O)[C@H](N)CO)C(=O)N[C@@H](Cc1ccccc1)C(=O)N[C@@H](C)C(=O)OCc1ccccc1`, the results for the concentration for half-maximal inhibition (IC50) in assay [1] and in assay [2] were 12 µM and 5 µM, respectively.
Take `CC(C)[C@H](NC(=O)[C@@H](CC(N)=O)NC(=O)[C@@H](N)CO)C(=O)N[C@@H](Cc1ccccc1)C(=O)N[C@@H](C)C(=O)OCc1ccccc1`: the inhibition in assay [3] stood at 0%.
The molecule `CC(C)[C@H](NC(=O)[C@H](CC(N)=O)NC(=O)[C@@H](N)CO)C(=O)N[C@H](Cc1ccccc1)C(=O)N[C@@H](C)C(=O)OCc1ccccc1` displayed a 50% inhibitory concentration (IC50) in [1] of 75 µM.
On the same count and under the same terms, in the case of `CC(C)[C@H](NC(=O)[C@H](CC(N)=O)NC(=O)[C@@H](N)CO)C(=O)N[C@H](/C=C/[C@@H](C)COCc1ccccc1)Cc1ccccc1` it was 23 µM.
In turn, `CC(C)[C@H](NC(=O)[C@H](CC(N)=O)NC(=O)CN)C(=O)N[C@@H](Cc1ccccc1)C(=O)N[C@@H](C)C(=O)OCc1ccccc1` (H-GNVFA-OBn) came in with an inhibition in assay [3] of 37%.
For the molecule `CC(C)[C@H](NC(=O)[C@H](CC(N)=O)NC(=O)[C@@H](N)CO)C(=O)N[C@@H](Cc1cccc2ccccc12)C(=O)N[C@@H](C)C(=O)OCc1ccccc1` (H-SNV[1Nal]A-OBn), the IC50 in assay [1] and in assay [2] was 2 µM each time.
In assay [1], `CC(C)[C@@H](NC(=O)[C@@H](CC(N)=O)NC(=O)[C@@H](N)CO)C(=O)N[C@@H](Cc1ccccc1)C(=O)N[C@@H](C)C(=O)OCc1ccccc1` had a half-inhibitory concentration (IC50) of 186 µM.
On to `CC(C)[C@H](N)C(=O)N[C@@H](Cc1ccccc1)C(=O)N[C@@H](C)C(=O)OCc1ccccc1` (H-Val-Phe-Ala-OBn), for which the IC50 in assay [12] was determined as 1000 µM. This counts as millimolar.
`CC(C)[C@H](NC(=O)[C@@H](N)CC(N)=O)C(=O)N[C@@H](Cc1ccccc1)C(=O)N[C@@H](C)C(=O)OCc1ccccc1` (H-NVFA-OBn) had an IC50 in [12] of 800 µM. The IC50 values of the last two molecules are within 1.5-fold of each other.
